Experiments:
Format in all cases: functional, cell-based
BEL-7404 tumor cell line = assay: Cytotoxicity against human Bel7404 cells assessed as reduction in cell viability after 72 hrs by MTT assay; details: BEL-7404, 72 h
Procedure, shortened: (§1)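 Human cancer cells grown in 96-well plates and exposed for 72 h at 37 °C under 5% CO2. Survival rates read by MTT assay, with doxorubicin as positive control. IC50 reported as the mean of triplicate determinations.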

MDA-MB-231 = assay: Cytotoxicity against human MDA-MB-231 cells assessed as reduction in cell viability after 72 hrs by MTT assay; details: MDA-MB-231, 72 h; procedure, shortened: as §1
A549 = assay: Cytotoxicity against human A549 cells assessed as reduction in cell viability after 72 hrs by MTT assay; details: A549, 72 h; procedure, shortened: as §1
HCT-116 = assay: Cytotoxicity against human HCT116 cells assessed as reduction in cell viability after 72 hrs by MTT assay; details: HCT-116, 72 h; procedure, shortened: as §1

| SMILES | IC50 (BEL-7404 tumor cell line) [µM] | IC50 (MDA-MB-231) [µM] | IC50 (A549) [µM] | IC50 (HCT-116) [µM] |
| --- | --- | --- | --- | --- |
| C/C=C(/C)C(=O)O[C@H]1[C@@H](O)[C@@H]2[C@H](OC(=O)[C@H]2COC)[C@@H](OC(=O)C(C)C)[C@@](C)(O)C(=O)CC[C@H]1C | 71.7 | > 100 | > 100 | 49.6 |
| C/C=C(/C)C(=O)O[C@@H]1[C@H]2OC(=O)[C@@H](COC)[C@@H]2[C@H](O)[C@H](OC(=O)CC(C)C)[C@H](C)CCC(=O)[C@]1(C)O | 79 | > 100 | > 100 | 71.5 |
| C=C1C(=O)O[C@H]2[C@H]1[C@H](O)[C@H](OC(=O)/C(C)=C\C)[C@H](C)CCC(=O)[C@](C)(O)[C@@H]2OC(=O)C(C)C | 1.8 | 2.02 | 12.1 | 0.87 |
| C=C1C(=O)O[C@H]2[C@H]1[C@@H](O)[C@]1(O)O[C@@H](C[C@H]1C)C[C@](C)(O)[C@@H]2OC(=O)C(C)C | 81.9 | > 100 | > 100 | > 100 |
| C=C1C(=O)O[C@H]2[C@H]1[C@H](O)[C@]1(O)O[C@@H](C[C@H]1C)C[C@](C)(O)[C@@H]2OC(=O)/C(C)=C\C | 69.6 | > 100 | > 100 | 37.5 |
| C=C1C(=O)O[C@H]2[C@H]1[C@H](OC(=O)C(C)C)C(=O)[C@H](C)CCC[C@](C)(O)[C@@H]2OC(=O)C(C)C | 7.32 | 7.48 | 29.9 | 2.65 |
| C=C1C(=O)O[C@H]2[C@H]1[C@H](OC(=O)/C(C)=C\C)C(=O)[C@H](C)CCC[C@](C)(O)[C@@H]2OC(=O)C(C)C (relative stereo) | 7.35 | 7.53 | 18.4 | 5.51 |
| C=C1C(=O)O[C@H]2[C@H]1[C@@H](O)[C@]1(O)O[C@@H](C[C@H]1C)C[C@](C)(O)[C@@H]2OC(=O)/C(C)=C\C (relative stereo) | 56.4 | > 100 | > 100 | > 100 |
| C/C=C(/C)C(=O)O[C@H]1[C@@H](O)[C@@H]2[C@H](OC(=O)[C@H]2COC)[C@@H](OC(=O)/C(C)=C\C)[C@@](C)(O)C(=O)CC[C@H]1C (relative stereo) | 88.1 | > 100 | > 100 | 36.4 |
| C/C=C(/C)C(=O)O[C@H]1[C@@H](O)[C@@H]2[C@H](OC(=O)[C@H]2COC)[C@@H](OC(=O)C(C)CC)[C@@](C)(O)C(=O)CC[C@H]1C (relative stereo) | 62.9 | > 100 | 90.4 | 58 |
| COc1cccc2c1C(=O)c1c(O)c3c(c(O)c1C2=O)C[C@@](O)(C(=O)CO)C[C@@H]3O[C@H]1C[C@H](N)[C@H](O)[C@H](C)O1 [DOXORUBICIN] | 0.13 | 0.13 | 0.015 | 0.007 |

Source: ChEMBL document CHEMBL4041470, “Isolation, Structure Elucidation, and Absolute Configuration of Highly Oxygenated Germacranolides from Carpesium cernuum” (J Nat Prod, 2016)
